Assay results: ChEMBL document CHEMBL5233208, “Optimization of P2Y12 Antagonist Ethyl 6-(4-((Benzylsulfonyl)carbamoyl)piperidin-1-yl)-5-cyano-2-methylnicotinate (AZD1283) Led to the Discovery of an Oral Antiplatelet Agent with Improved Druglike Properties” (J Med Chem, 2019)
Calls of active or inactive are those of the source. The rule behind the calls is not given here.

What was measured:
Rattus norvegicus [1] = assay: Antithrombotic activity in anesthetized Wistar rat model of tail-bleeding assessed as increase in bleeding weight at 40 mg/kg, po administered as single dose measured at 1.5 hrs post dose; format: functional
Method in brief: (§1)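 Male rats (250–300 g, n = 10 per dose) acclimatized at least 7 days, then dosed by oral gavage. At 1.5 h, anesthetized with 2% pentobarbital i.p. at 50 mg/kg. Tail transected 4 mm from the tip and immersed in saline at 37 °C; bleeding ended when no blood appeared for 30 s. Bleeding time and blood loss weight recorded as mean ± SEM.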

Rattus norvegicus [2] = assay: Antithrombotic activity in anesthetized Wistar rat model of tail-bleeding assessed as increase in bleeding weight at 20 mg/kg, po administered as single dose measured at 1.5 hrs post dose; format: functional; method in brief: as §1
[3] = Tmax in Sprague-Dawley rat at 5 mg/kg,po measured up to 24 hrs by LC-MS/MS analysis; format: ADME, organism-based; details: in vivo
[4] = Metabolic stability in human liver microsomes assessed as half life at […] measured up to 60 mins in presence of NADPH regeneration system by LC-MS/MS analysis; format: ADME, Microsome
[5] = Half life in Sprague-Dawley rat at 5 mg/kg,po measured up to 24 hrs by LC-MS/MS analysis; format: ADME, organism-based; details: in vivo
Homo sapiens = organism: Homo sapiens; assay: Antiplatelet activity in human platelet-rich plasma assessed as inhibition of ADP-induced platelet aggregation by aggregometry; format: functional
Method in brief: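 Human PRP from healthy donors free of aspirin/NSAIDs for at least two weeks, drawn into ACD; PRP spun at 300 g for 10 min, PPP at 2000 g. Compound in 0.5% DMSO preincubated 2 min at 37 °C with stirring (900 rpm). Aggregation induced by 10 μM ADP (final) and followed optically for 5 min.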

Rattus norvegicus [6] = assay: Antithrombotic activity in anesthetized Wistar rat model of FeCL3-induced carotid artery thrombosis assessed as reduction in thrombus weight by measuring inhibition of thrombosis formation at 40 mg/kg, po administered as single dose measured at 1.5 hrs post dose; format: functional; set-up: scale not given: the % may be the effect or the level left
Method in brief: (§2)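 Compounds in 0.5% CMC-Na given to Wistar rats as a single oral gavage dose (10 mL/kg). Rats anesthetized with 2% pentobarbital i.p. at 50 mg/kg and kept on a heating pad. At 1.5 h post-dose, filter paper soaked in 20% FeCl3 applied to the isolated left carotid artery for 10 min; thrombus weight recorded. Mean ± SEM, n = 10.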

Rattus norvegicus [7] = assay: Antithrombotic activity in anesthetized Wistar rat model of tail-bleeding assessed as increase in bleeding weight at 10 mg/kg, po administered as single dose measured at 1.5 hrs post dose; format: functional; method in brief: as §1
[8] = Metabolic stability in dog liver microsomes assessed as half life at […] measured up to 60 mins in presence of NADPH regeneration system by LC-MS/MS analysis; format: ADME, Canis lupus familiaris, Microsome
[9] = Oral bioavailability in Sprague-Dawley rat at 5 mg/kg,po measured up to 24 hrs by LC-MS/MS analysis; format: ADME, organism-based; details: in vivo
Rattus norvegicus [10] = assay: Antithrombotic activity in anesthetized Wistar rat model of tail-bleeding assessed as increase in bleeding time po administered as single dose measured at 1.5 hrs post dose; format: functional; method in brief: as §1
[11] = MRT in Sprague-Dawley rat at 5 mg/kg,po measured up to 24 hrs by LC-MS/MS analysis; format: ADME, organism-based; details: in vivo
Rattus norvegicus [12] = assay: Antithrombotic activity in anesthetized Wistar rat model of tail-bleeding assessed as increase in bleeding weight at […], po administered as single dose measured at 1.5 hrs post dose; format: functional
Rattus norvegicus [13] = assay: Antithrombotic activity in anesthetized Wistar rat model of tail-bleeding assessed as increase in bleeding time at 40 mg/kg, po administered as single dose measured at 1.5 hrs post dose; format: functional; method in brief: as §1
Rattus norvegicus [14] = assay: Antithrombotic activity in anesthetized Wistar rat model of FeCL3-induced carotid artery thrombosis assessed as reduction in thrombus weight at 10 mg/kg, po administered as single dose measured at 1.5 hrs post dose; format: functional, organism-based; method in brief: as §2
[15] = Metabolic stability in dog liver microsomes assessed as intrinsic clearance at 0.1 µM measured up to 60 mins in presence of NADPH regeneration system by LC-MS/MS analysis; details: 1 h
[16] = Metabolic stability in rat liver microsomes assessed as intrinsic clearance at 0.1 µM measured up to 60 mins in presence of NADPH regeneration system by LC-MS/MS analysis; details: 1 h
[17] = Cmax in Sprague-Dawley rat at 5 mg/kg,po measured up to 24 hrs by LC-MS/MS analysis; format: ADME, organism-based; set-up: time < 24 hrs, dose 5 mg/kg, route po; details: in vivo
Rattus norvegicus [18] = assay: Antithrombotic activity in anesthetized Wistar rat model of tail-bleeding assessed as increase in bleeding weight at 5 mg/kg, po administered as single dose measured at 1.5 hrs post dose; format: functional; method in brief: as §1
[19] = Metabolic stability in human liver microsomes assessed as intrinsic clearance at 0.1 µM measured up to 60 mins in presence of NADPH regeneration system by LC-MS/MS analysis; details: 1 h
[20] = Metabolic stability in rat liver microsomes assessed as half life at […] measured up to 60 mins in presence of NADPH regeneration system by LC-MS/MS analysis; format: ADME, Microsome
[21] = AUC (0 to infinity) in Sprague-Dawley rat at 5 mg/kg,po measured up to 24 hrs by LC-MS/MS analysis; format: ADME, organism-based; set-up: time < 24 hrs, dose 5 mg/kg, route po; details: in vivo
Rattus norvegicus [22] = assay: Antithrombotic activity in anesthetized Wistar rat model of FeCL3-induced carotid artery thrombosis assessed as reduction in thrombus weight po administered as single dose measured at 1.5 hrs post dose; format: functional; method in brief: as §2

- Tmax [3]: 0.25 h
- half-life [4]: 3.47 h
- half-life [5]: 2.91 h
- IC50 (Homo sapiens): 2.94 µM
- half-life [8]: 1.62 h
- bioavailability [9]: 51%
- MRT [11]: 3.64 h
- intrinsic clearance [15]: 116.3 mL/min/g
- intrinsic clearance [16]: 10.6 mL/min/g
- Cmax [17]: 1660 ng/mL
- intrinsic clearance [19]: 10.1 mL/min/g
- half-life [20]: 1.48 h
- AUC(0-inf) [21]: 4120 ng·h/mL
SMILES: Cc1ccc(CS(=O)(=O)NC(=O)C2(C)CCN(c3nc4c(cc3C#N)C(=O)OC4)CC2)cc1
- Activity (Rattus norvegicus [1]): 0.66 g
- Activity (Rattus norvegicus [2]): 0.43 g
- Activity (Rattus norvegicus [6]): 56%
- Activity (Rattus norvegicus [7]): 0.39 g
- ED100 (Rattus norvegicus [10]): 7.58 mg/kg
- Activity (Rattus norvegicus [12]): 0.24 g
- Time (Rattus norvegicus [13]): 33.09 min
- Activity (Rattus norvegicus [14]): Active
- Activity (Rattus norvegicus [18]): 0.31 g
- ED50 (Rattus norvegicus [22]): 27 mg/kg
